Read-outs that look alike come from different tables or passages of the source.
Legend:
[1] = tested on: cGMP in mouse ovarian follicles; conditions: ref Vaccari et al. 2009, cited from earlier work
ERK2 = ERK2 (Homo sapiens, UniProt P28482); assay: In vitro kinase profiling, ERK2; assay type: biochemical; conditions: 1 μM AG1478
[2] = tested on: gap junctions in mouse ovarian follicles; assay: Gap junction permeability by Alexa Fluor 350 tracer injection; assay type: cell-based; conditions: for MG/IC fluorescence ratio as percent of the basal level: one hour treatment, LH 350 nM, epiregulin 100 nM
In short: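 Antral follicles (~320–400 μm) from 23–24-day B6SJLF1 mice, cultured 24–32 h at 37°C, 5% CO2, in phenol-red-free MEMα with FSH and 3 mg/ml BSA; 1 h LH (350 nM) or epiregulin. Follicle-enclosed oocyte microinjected with 2.5 mM Alexa Fluor 350 (326 Da); two-photon imaging 20 min later; mural granulosa/inner cumulus fluorescence ratio; mean ± s.e.m., n = follicles.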

110 kinases = assay: In vitro kinase profiling panel; assay type: biochemical; conditions: for percent of activity remaining: 1 μM AG1478
[3] = tested on: cGMP in mouse ovarian follicles; assay: cGMP ELISA assay in isolated ovarian follicles; assay type: cell-based
In short: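 Cultured mouse antral follicles (24–32 h, FSH, 3 mg/ml BSA), treated 1 h with LH (350 nM) or epiregulin (100 nM), or 1 h 500 nM test compound then 1 h test compound + LH. 12–20 unfrozen follicles washed in Ca/Mg-free PBS, sonicated in 0.1 M HCl (±1% Triton X-100), heated 95°C 2 min, stored −80°C, assayed by cGMP ELISA. Concentration approximated from 20 nl estimated cellular volume; mean ± s.e.m.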

EGFR [4] = biological target: T1, EGFR (Mus musculus, UniProt Q01279); conditions: 500 nM AG1478, follicles stimulated with LH; ref Panigone et al. 2008; cited from earlier work
ERK1 = ERK1 (Homo sapiens, UniProt P27361); assay: In vitro kinase profiling, ERK1; assay type: biochemical; conditions: 1 μM AG1478
EGFR [5] = biological target: T1, EGFR; assay: Immunoblot of EGFR phosphorylation on tyrosine 1068 in follicles; assay type: cell-based; conditions: 500 nM AG1478, follicles stimulated with LH
EGFR kinase = conditions: read-out: IC50, EGFR kinase activity; in vitro; ref Levitzki & Gazit 1995; cited from earlier work
[6] = tested on: follicle-enclosed oocytes; assay: Nuclear envelope breakdown; assay type: cell-based, mouse
In short: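 Meiotic resumption scored by viewing the oocyte nucleus through the follicle wall from above (20X/0.4 NA long working distance objective). Follicles from 23–24-day B6SJLF1 mice were cultured 24–32 h in FSH-containing, serum-free medium (3 mg/ml BSA), 37°C, 5% CO2, checked at 24 h, and only healthy prophase-arrested ones used. LH at 350 nM. Experiments discarded when <70% of LH controls reached NEBD by 5 h.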

[7] = tested on: gap junctions in mouse ovarian follicles; conditions: 10 μM U0126; ref Norris et al. 2008; cited from earlier work
[8] = tested on: follicle-enclosed oocytes; conditions: U0126; ref Su et al., 2003; Norris et al. 2008; cited from earlier work
MAP kinase = conditions: 10 μM U0126; ref Norris et al. 2008; cited from earlier work

T1 sequence (Q01279 25-1210): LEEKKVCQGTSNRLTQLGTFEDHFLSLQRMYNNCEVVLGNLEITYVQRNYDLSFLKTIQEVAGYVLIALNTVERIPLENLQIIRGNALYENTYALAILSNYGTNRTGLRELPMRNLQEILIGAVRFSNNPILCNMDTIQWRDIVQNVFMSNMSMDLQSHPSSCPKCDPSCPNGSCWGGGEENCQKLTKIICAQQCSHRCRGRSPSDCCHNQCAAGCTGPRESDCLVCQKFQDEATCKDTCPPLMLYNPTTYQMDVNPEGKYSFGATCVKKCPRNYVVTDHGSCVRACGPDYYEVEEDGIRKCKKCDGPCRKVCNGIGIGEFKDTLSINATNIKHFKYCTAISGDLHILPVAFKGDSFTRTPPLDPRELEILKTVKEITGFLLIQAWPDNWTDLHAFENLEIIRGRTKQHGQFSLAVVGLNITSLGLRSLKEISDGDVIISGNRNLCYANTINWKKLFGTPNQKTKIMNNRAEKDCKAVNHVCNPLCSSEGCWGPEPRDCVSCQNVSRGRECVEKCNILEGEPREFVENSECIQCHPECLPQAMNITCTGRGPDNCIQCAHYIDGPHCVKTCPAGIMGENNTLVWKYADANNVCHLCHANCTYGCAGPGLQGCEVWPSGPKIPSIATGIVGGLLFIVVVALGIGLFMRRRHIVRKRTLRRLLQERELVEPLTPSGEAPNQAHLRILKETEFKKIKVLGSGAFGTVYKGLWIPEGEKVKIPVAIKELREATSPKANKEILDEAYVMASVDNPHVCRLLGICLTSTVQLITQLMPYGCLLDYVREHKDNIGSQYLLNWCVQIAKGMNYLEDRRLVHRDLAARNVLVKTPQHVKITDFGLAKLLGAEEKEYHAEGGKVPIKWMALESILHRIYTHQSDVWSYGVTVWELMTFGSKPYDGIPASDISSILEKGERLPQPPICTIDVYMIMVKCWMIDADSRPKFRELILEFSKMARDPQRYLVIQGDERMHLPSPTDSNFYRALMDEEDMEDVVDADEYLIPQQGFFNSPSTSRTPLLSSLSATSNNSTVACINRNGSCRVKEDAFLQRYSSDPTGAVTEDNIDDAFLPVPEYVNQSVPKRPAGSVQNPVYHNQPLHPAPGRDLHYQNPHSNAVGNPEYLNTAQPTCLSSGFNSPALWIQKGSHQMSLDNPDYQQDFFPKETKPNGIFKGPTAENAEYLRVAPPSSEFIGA
Sequence of ERK2 (P28482 whole entry, species assumed): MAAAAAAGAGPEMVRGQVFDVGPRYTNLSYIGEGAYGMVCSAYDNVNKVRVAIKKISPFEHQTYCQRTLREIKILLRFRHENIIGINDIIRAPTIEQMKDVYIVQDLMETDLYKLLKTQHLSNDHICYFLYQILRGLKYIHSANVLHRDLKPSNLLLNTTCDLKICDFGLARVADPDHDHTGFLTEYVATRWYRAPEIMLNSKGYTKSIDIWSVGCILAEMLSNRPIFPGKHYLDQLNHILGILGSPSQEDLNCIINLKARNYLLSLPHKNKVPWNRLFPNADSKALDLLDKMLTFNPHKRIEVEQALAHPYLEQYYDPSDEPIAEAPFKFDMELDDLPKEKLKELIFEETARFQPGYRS
Sequence of ERK1 (P27361 whole entry, species assumed): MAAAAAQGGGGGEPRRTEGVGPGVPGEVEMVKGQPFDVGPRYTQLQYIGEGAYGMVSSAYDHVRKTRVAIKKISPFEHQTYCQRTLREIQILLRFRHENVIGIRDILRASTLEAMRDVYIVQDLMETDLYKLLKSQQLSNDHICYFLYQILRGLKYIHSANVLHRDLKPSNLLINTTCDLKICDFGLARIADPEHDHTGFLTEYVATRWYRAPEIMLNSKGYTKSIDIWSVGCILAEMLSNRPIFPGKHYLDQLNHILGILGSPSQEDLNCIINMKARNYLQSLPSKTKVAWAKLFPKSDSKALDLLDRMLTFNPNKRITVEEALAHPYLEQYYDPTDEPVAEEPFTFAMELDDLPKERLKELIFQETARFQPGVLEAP

## COc1cc2ncnc(Nc3cccc(Cl)c3)c2cc1OC [AG1478]
[1]; 500 nM AG1478
  effect on the cGMP decrease in response to LH: completely inhibited
ERK2
  inhibition of ERK2: not inhibited
[2]; in the presence of 500 nM AG1478
  gap junction permeability after LH application: indistinguishable from that in an untreated follicle
110 kinases; seven of the 110 kinases tested
  percent of activity remaining: 30-50%
110 kinases; the other 101 kinases
  percent of activity remaining: > 50%
110 kinases; two of the 110 kinases tested
  percent of activity remaining: 10-20%
110 kinases; 101 out of the 110 kinases tested
  IC50: > 1000 nM
[3]; 1 hour after LH in the presence of 500 nM AG1478
  cGMP as percent of the basal level: ~ 15%
[3]; 1 hour after LH in the presence of 500 nM AG1478 (1 hour pretreatment)
  follicle cGMP concentration: […]
EGFR [4]
  effect on LH-induced EGFR phosphorylation on tyrosine 1068: completely inhibits
ERK1
  inhibition of ERK1: not inhibited
EGFR [5]
  LH-stimulated phosphorylation of the EGFR on tyrosine 1068: indistinguishable from the basal level without LH
EGFR kinase
  IC50: […]
[6]; 500 nM AG1478 + LH, observed at 20 hours
  oocytes that had resumed meiosis: ~ 30%
[6]; 500 nM AG1478, observed at 6 hours
  effect on nuclear envelope breakdown in response to LH: completely inhibited

## N#CC(=C(/N)Sc1ccccc1N)/C(C#N)=C(/N)Sc1ccccc1N [U0126]
[3]; 10 μM U0126, 1 hour pretreatment then 1 hour U0126 + LH
  effect on the cGMP decrease in response to LH: did not have any inhibitory effect
[7]
  effect on gap junction closure in response to LH: completely inhibits
[8]
  meiotic resumption in response to LH in the presence of inhibitor: causes meiotic resumption
MAP kinase
  effect on MAP kinase activation in response to LH: fully inhibit

## epiregulin
[2]
  MG/IC fluorescence ratio as percent of the basal level: 32%
[3]; 100 nM epiregulin, 1 hour, relative to LH
  part of the LH-induced follicle cGMP decrease caused by epiregulin: ~ 80%
[3]; 1 hour treatment with 100 nM epiregulin
  follicle cGMP concentration: ~ 600 nM
[6]; 100 nM epiregulin, by 4 hours
  oocytes that underwent nuclear envelope breakdown: Approximately 90%

## luteinizing hormone [LH]
[1]; 1 hour after LH application
  cGMP as percent of the basal level: 39%
[2]
  MG/IC fluorescence ratio as percent of the basal level: 9%
[3]; 1 hour after LH application
  cGMP as percent of the basal level: ~ 4%
[3]; 1 hour after LH application (350 nM), approximate
  follicle cGMP concentration: ~ 100 nM
[3]; 5 hours after LH application (350 nM), approximate
  follicle cGMP concentration: ~ 30 nM
